According to ChEMBL document CHEMBL1681674, “Synthesis of 3-phenylpyrazolopyrimidine-1,2,3-triazole conjugates and evaluation of their Src kinase inhibitory and anticancer activities” (Bioorg Med Chem Lett, 2011):

Legend:
[1] = target: T1, Proto-oncogene tyrosine-protein kinase Src (Homo sapiens, UniProt P12931); assay: Inhibition of GST-fussed c-SRC after 30 mins
MDA-MB-361 [2] = assay: Cytotoxicity against c-SRC expressing human MDA-MB-361 cells assessed as inhibition of cell proliferation at 50 uM after 72 hrs relative to control; format: functional; settings: MDA-MB-361, 72 h
Procedure, shortened: (§1)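 Proliferation of SK-Ov-3, MDA-MB-361 and HT-29 cells was measured after 72 h exposure at 50 μM. Growth is expressed as a percentage of the DMSO vehicle control, set at 100%, with no compound. All experiments were run in triplicate.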

SK-OV-3 [3] = assay: Cytotoxicity against c-SRC expressing human SKOV3 cells assessed as inhibition of cell proliferation at 50 uM after 72 hrs relative to control; format: functional; settings: SK-OV-3, 72 h; procedure, shortened: as §1
HT-29 [4] = assay: Cytotoxicity against c-SRC expressing human HT-29 cells assessed as inhibition of cell proliferation at 50 uM after 72 hrs relative to control; format: functional; settings: HT-29, 72 h; procedure, shortened: as §1
HT-29 [5] = assay: Cellular uptake in c-SRC expressing human HT-29 cells; format: ADME, cell-based
SK-OV-3 [6] = assay: Cellular uptake in c-SRC expressing human SKOV3 cells; format: ADME, cell-based
MDA-MB-361 [7] = assay: Cellular uptake in c-SRC expressing human MDA-MB-361 cells; format: ADME, cell-based
[8] = target: T1, Proto-oncogene tyrosine-protein kinase Src; assay: Inhibition of GST-fussed c-SRC up to 250 uM after 30 mins
Procedure, shortened: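 Src kinase enzyme inhibition was assessed at concentrations up to 250 μM.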

T1 sequence (P12931 2-536 limits assumed): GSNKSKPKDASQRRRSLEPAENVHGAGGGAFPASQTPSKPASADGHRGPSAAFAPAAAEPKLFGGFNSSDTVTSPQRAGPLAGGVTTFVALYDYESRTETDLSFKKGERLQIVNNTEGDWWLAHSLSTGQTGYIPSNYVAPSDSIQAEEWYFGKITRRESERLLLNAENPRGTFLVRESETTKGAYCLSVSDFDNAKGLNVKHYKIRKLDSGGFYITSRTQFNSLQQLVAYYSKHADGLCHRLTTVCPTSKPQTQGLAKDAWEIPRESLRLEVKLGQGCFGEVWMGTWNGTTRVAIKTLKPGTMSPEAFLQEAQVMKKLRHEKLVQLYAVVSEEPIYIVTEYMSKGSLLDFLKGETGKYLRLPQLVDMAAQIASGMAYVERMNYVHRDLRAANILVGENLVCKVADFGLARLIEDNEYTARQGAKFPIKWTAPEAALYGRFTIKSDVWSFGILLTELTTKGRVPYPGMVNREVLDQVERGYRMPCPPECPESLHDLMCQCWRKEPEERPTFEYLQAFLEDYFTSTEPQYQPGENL

Row | SMILES | IC50 [1] [µM] | other results
1 | Nc1ncnc2c1c(-c1ccccc1)nn2Cc1cn(CC(=O)CCCO)nn1 | 9.1 | 
2 | Nc1ncnc2c1c(-c1ccccc1)nn2Cc1cn(CC(=O)Nc2ccccc2)nn1 | 23.1 | inhibition at 50 µM (MDA-MB-361 [2]): 51%
3 | Nc1ncnc2c1c(-c1ccccc1)nn2Cc1cn(CC(=O)c2ccc(Cl)cc2)nn1 | > 75 | 
4 | Cc1ccc(C(=O)Cn2cc(Cn3nc(-c4ccccc4)c4c(N)ncnc43)nn2)cc1 | > 75 | 
5 | Nc1ncnc2c1c(-c1ccccc1)nn2Cc1cn(CC(=O)Nc2ccc(Cl)cc2)nn1 | > 75 | 
6 | Nc1ncnc2c1c(-c1ccccc1)nn2Cc1cn(CC(=O)Nc2ccc(F)cc2)nn1 | 16.4 | 
7 | CCOC(=O)Cn1cc(Cn2nc(-c3ccccc3)c3c(N)ncnc32)nn1 | 12.7 | 
8 | Nc1ncnc2c1c(-c1ccccc1)nn2Cc1cn(CC(=O)c2cccs2)nn1 | > 75 | 
9 | CC(=O)c1ccc(-c2cn(CCn3nc(-c4ccccc4)c4c(N)ncnc43)nn2)cc1 | > 75 | 
10 | COc1ccc(-c2cn(CCn3nc(-c4ccccc4)c4c(N)ncnc43)nn2)cc1 | 17.4 | inhibition at 50 µM (SK-OV-3 [3]): 58%; inhibition at 50 µM (HT-29 [4]): 73%
11 | [N-]=[N+]=NCCn1nc(-c2ccccc2)c2c(N)ncnc21 | 6.2 | 
12 | CCCCCCc1cn(CCn2nc(-c3ccccc3)c3c(N)ncnc32)nn1 | 5.6 | Drug uptake (HT-29 [5]): Active; Drug uptake (SK-OV-3 [6]): Active; Drug uptake (MDA-MB-361 [7]): Active
13 | CCCCc1cn(CCn2nc(-c3ccccc3)c3c(N)ncnc32)nn1 | > 75 | 
14 | Nc1ncnc2c1c(-c1ccccc1)nn2CCn1cc(-c2ccc(F)cc2)nn1 | 29.6 | inhibition at 50 µM (MDA-MB-361 [2]): 49%
15 | CCCCCCCCCCc1cn(CCn2nc(-c3ccccc3)c3c(N)ncnc32)nn1 | > 75 | 
16 | Nc1ncnc2c1c(-c1ccccc1)nn2CCn1cc(CCCCl)nn1 |  | inhibition at 50 µM (HT-29 [4]): 57%; inhibition [8]: < 10%
17 | CCCCCCCc1cn(CCn2nc(-c3ccccc3)c3c(N)ncnc32)nn1 | > 75 | 
18 | Nc1ncnc2c1c(-c1ccccc1)nn2CCn1cc(Cc2ccccc2)nn1 |  | inhibition [8]: < 10%
19 | Nc1ncnc2c1c(-c1ccccc1)nn2Cc1cn(CC(=O)c2ccccc2)nn1 | > 75 | 
20 | Nc1ncnc2c1c(-c1ccccc1)nn2Cc1cn(CC(=O)CCc2cccc3ccccc23)nn1 |  | inhibition at 50 µM (SK-OV-3 [3]): 48%; inhibition [8]: < 10%
